Source: ChEMBL document CHEMBL1921684, “Targeting zymogen activation to control the matriptase-prostasin proteolytic cascade” (J Med Chem, 2011)
Calls of active or inactive are those of the source. The rule behind the calls is not given here.

Experiments:
[1] = target: T1, Suppressor of tumorigenicity 14 protein (Homo sapiens) (UniProt Q9Y5Y6); test: Inhibition of acid-induced matriptase activation in human 184A1N4 cells assessed as increase in 70 kDa latent matriptase using mAb M24 after 30 mins by Western blotting; type: cell-based
T1 sequence (whole entry): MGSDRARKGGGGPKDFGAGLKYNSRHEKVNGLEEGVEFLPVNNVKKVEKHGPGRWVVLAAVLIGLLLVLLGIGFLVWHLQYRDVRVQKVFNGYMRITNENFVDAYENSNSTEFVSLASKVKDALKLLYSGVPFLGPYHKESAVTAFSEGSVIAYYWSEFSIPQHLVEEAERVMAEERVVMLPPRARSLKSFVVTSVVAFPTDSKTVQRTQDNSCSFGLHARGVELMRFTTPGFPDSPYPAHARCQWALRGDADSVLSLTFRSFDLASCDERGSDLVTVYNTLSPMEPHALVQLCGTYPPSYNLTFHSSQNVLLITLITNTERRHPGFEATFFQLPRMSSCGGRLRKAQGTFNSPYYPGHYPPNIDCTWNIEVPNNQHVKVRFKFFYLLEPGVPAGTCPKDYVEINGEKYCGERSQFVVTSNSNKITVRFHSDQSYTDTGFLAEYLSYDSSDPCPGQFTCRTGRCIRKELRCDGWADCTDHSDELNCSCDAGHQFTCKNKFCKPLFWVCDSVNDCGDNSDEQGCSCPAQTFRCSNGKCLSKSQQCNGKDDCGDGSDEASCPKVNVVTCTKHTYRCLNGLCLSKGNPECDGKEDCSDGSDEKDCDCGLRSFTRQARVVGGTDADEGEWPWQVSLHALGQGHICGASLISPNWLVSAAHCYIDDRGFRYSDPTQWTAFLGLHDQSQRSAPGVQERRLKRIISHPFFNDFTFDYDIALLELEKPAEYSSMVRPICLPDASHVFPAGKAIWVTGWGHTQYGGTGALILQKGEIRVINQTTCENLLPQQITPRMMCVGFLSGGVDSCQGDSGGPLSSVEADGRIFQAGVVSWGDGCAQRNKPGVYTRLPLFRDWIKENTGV
How it was run: (§1)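 Intact 184 A1N4 cells pre-treated with compound in 150 mM sodium phosphate pH 6.0 for 30 min at 4 °C, then held 20 min at room temperature to drive activation. PBS served as non-activation control and buffer alone as activation control. Cells lysed in PBS with 1 mM DTNB and 1% Triton X-100. Non-reduced, unboiled lysates run on 7.5% SDS-PAGE. Blots probed with M24 (70-kDa latent form, 120-kDa matriptase-HAI-1 complex) or M69 (activated matriptase); triplicate.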

[2] = target: T1, Suppressor of tumorigenicity 14 protein (Homo sapiens); test: Inhibition of acid-induced matriptase activation in human 184A1N4 cells assessed as decrease in 120 kDa enzyme-HAI-1 complex using mAb M24 after 30 mins by Western blotting relative to untreated control; type: cell-based; how it was run: as §1
[3] = target: T1, Suppressor of tumorigenicity 14 protein (Homo sapiens); test: Inhibition of acid-induced matriptase activation in human 184A1N4 cells assessed as decrease in 120 kDa enzyme-HAI-1 complex using mAb M69 after 30 mins by Western blotting; type: cell-based; how it was run: as §1
[4] = target: T2, Suppressor of tumorigenicity 14 protein (Homo sapiens, UniProt Q9Y5Y6); test: Inhibition of acid-induced matriptase activation in human 184A1N4 cells using mAb M69 by cell-based ELISA like assay
T2 sequence (Q9Y5Y6 whole entry): T1 sequence (whole entry)
How it was run: (§2)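 184 A1N4 cells seeded at 8×10^4 cells/well 24 h ahead. Compound in pH 6.0 sodium phosphate buffer, 30 min at 4 °C, then 20 min at room temperature. Cells fixed in 4% formaldehyde with 0.1% Triton for 20 min. Activated matriptase detected with mAb M69, HRP anti-mouse IgG and TMB; A450. […] Screening used 5 μM final per compound in 1% DMSO.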

[5] = target: T1, Suppressor of tumorigenicity 14 protein (Homo sapiens); test: Inhibition of acid-induced matriptase activation in human 184A1N4 cells assessed as decrease in 120 kDa enzyme-HAI-1 complex using mAb M24 at 5 uM after 30 mins by Western blotting relative to untreated control; type: cell-based; how it was run: as §1
[6] = target: T1, Suppressor of tumorigenicity 14 protein (Homo sapiens); test: Inhibition of acid-induced matriptase activation in human 184A1N4 cells assessed as increase in 70 kDa latent matriptase using mAb M24 at 5 uM after 30 mins by Western blotting; type: cell-based; how it was run: as §1
[7] = target: T1, Suppressor of tumorigenicity 14 protein (Homo sapiens); test: Inhibition of acid-induced matriptase activation in human 184A1N4 cell homogenate using mAb M24 after 30 mins by Western blot analysis
How it was run: (§3)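 Insoluble fraction of 184 A1N4 cell homogenates (made in PBS, collected by centrifugation) preincubated with compound in 150 mM sodium phosphate pH 6.0 for 30 min at 4 °C. Activation then induced for 20 min at room temperature. Non-reduced, unboiled samples run on 7.5% SDS-PAGE. Immunoblot probed with mAb M24 (total matriptase) or M69 (activated matriptase); chemiluminescent detection; triplicate.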

[8] = target: T1, Suppressor of tumorigenicity 14 protein (Homo sapiens); test: Inhibition of acid-induced matriptase activation in human 184A1N4 cell homogenate using mAb M69 after 30 mins by Western blot analysis; how it was run: as §3
[9] = target: T1, Suppressor of tumorigenicity 14 protein (Homo sapiens); test: Inhibition of acid-induced matriptase activation in human HaCaT cells using mAb M24 after 30 mins by Western blot analysis; type: cell-based
How it was run: (§4)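 HaCaT keratinocytes (DMEM, 10% FBS) incubated with compound in phosphate buffer pH 6.0 for 30 min at 4 °C, then 20 min at room temperature. Controls were PBS (no activation) and buffer alone. Lysates run non-reduced on 7.5% SDS-PAGE. Immunoblots probed with M24 (total matriptase), M69 (activated matriptase) and a polyclonal anti-prostasin antibody detecting the prostasin-HAI-1 complex.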

[10] = target: T1, Suppressor of tumorigenicity 14 protein (Homo sapiens); test: Inhibition of acid-induced matriptase activation in human HaCaT cells using mAb M69 after 30 mins by Western blot analysis; type: cell-based; how it was run: as §4
[11] = target: T1, Suppressor of tumorigenicity 14 protein (Homo sapiens); test: Inhibition of acid-induced matriptase-mediated prostasin activation in human HaCaT cells assessed as decrease in prostatin-HAI-1 complex after 30 mins by Western blot analysis; type: cell-based; how it was run: as §4
[12] = target: T1, Suppressor of tumorigenicity 14 protein (Homo sapiens); test: Inhibition of acid-induced matriptase activation in human 184A1N4 cells using mAb M69 at 5 uM by cell-based ELISA like assay; how it was run: as §2
[13] = target: T1, Suppressor of tumorigenicity 14 protein (Homo sapiens); test: Inhibition of acid-induced matriptase activation in human 184A1N4 cells assessed as enzyme-HAI-1 complex using mAb M24 at 5 uM after 30 mins by Western blotting; type: cell-based; how it was run: as §1
[14] = target: T1, Suppressor of tumorigenicity 14 protein (Homo sapiens); test: Inhibition of acid-induced matriptase activation in human 184A1N4 cells using mAb M24 after 20 mins by Western blotting; type: cell-based; how it was run: as §1
[15] = target: T1, Suppressor of tumorigenicity 14 protein (Homo sapiens); test: Inhibition of acid-induced matriptase activation in human 184A1N4 cells using mAb M69 after 20 mins by Western blotting; type: cell-based; how it was run: as §1
[16] = target: T1, Suppressor of tumorigenicity 14 protein (Homo sapiens); test: Inhibition of acid-induced matriptase activation in human 184A1N4 cells using mAb M69 after 20 mins by cell-based ELISA-like assay; how it was run: as §2

inhibition [3] | IC50 [4] [µM] | inhibition [7] | inhibition [8] | Compound | other results
Active | 2.6 | Dose-dependent effect | Dose-dependent effect | Cc1nc(N2C(=O)C(O)=C(C(=O)c3cccs3)C2c2cccs2)sc1C (stereo unspecified) | inhibition [1]: Dose-dependent effect; inhibition [2]: Dose-dependent effect; inhibition [5]: Active; inhibition [6]: Active; inhibition [9]: Dose-dependent effect; inhibition [10]: Dose-dependent effect; inhibition [11]: Dose-dependent effect
– | 9.8 | Dose-dependent effect | Dose-dependent effect | O=C(C1=C(O)C(=O)N(c2nccs2)C1c1cccs1)c1cccs1 (stereo unspecified) | inhibition [12]: Active; inhibition [13]: Active
– | 21.8 | Dose-dependent effect | Dose-dependent effect | Cc1nc(N2C(=O)C(O)=C(C(=O)c3ccccc3)C2c2cccs2)sc1C (stereo unspecified) | –
Active | 7 | Dose-dependent effect | Dose-dependent effect | Cc1nc(N2C(=O)C(O)=C(C(=O)c3cccs3)C2c2ccccc2)sc1C (stereo unspecified) | –
– | – | – | – | [Cl-].[Na+] | inhibition [14]: Dose-dependent effect; inhibition [15]: Dose-dependent effect; inhibition [16]: Dose-dependent effect
